Assay results from different studies.
Lines come from different studies, so protocols differ. pEC50: −log10 of the molar value.
GRM4: Metabotropic glutamate receptor 4 (GRM4, Homo sapiens, UniProt Q14833)
Melanocortin receptor 5: Melanocortin receptor 5 (Mus musculus, UniProt P41149)
Ppara: Peroxisome proliferator-activated receptor alpha (Ppara, Mus musculus, UniProt P23204)

| Structure (SMILES) | target | read-out | mode | method | pEC50 |
| --- | --- | --- | --- | --- | --- |
| COc1ccc(-c2nsc(NC(=O)[C@@H]3C[C@H]3C)c2C)cc1 | GRM4 | calcium signal | agonist | – | < 4.60 |
| C[C@@H]1NC(=O)[C@H](CCCNC(=N)N)NC(=O)[C@H](Cc2ccccc2)NC(=O)[C@H](Cc2ccccc2)NC(=O)[C@H](CCCNC(=N)N)NC(=O)[C@@H]2CCCN2C(=O)[C@H]2CCCN2C(=O)[C@H](Cc2ccccc2)NC1=O | Melanocortin receptor 5 | reporter gene | agonist | – | < 4.00 |
| O=C(Nc1ccc(N2C(=O)c3ccccc3C2=O)c(Cl)c1)c1ncccc1Cl | Metabotropic glutamate receptor 1 (GRM1, Homo sapiens, UniProt Q13255) | calcium signal | positive allosteric modulator | – | 5.90 |
| Cc1nc(-c2ccc(C(F)(F)F)cc2)sc1C(=O)NCc1ccc(OC(C)(C)C(=O)O)cc1 | Ppara | reporter gene | agonist | luciferase | 7.01 |
| N=C(N)NCCC[C@H](NC(=O)[C@@H](N)CC(=O)O)C(=O)N[C@@H](Cc1ccccc1)C(=O)NCC(=O)O | Melanocortin receptor 5 | reporter gene | agonist | – | < 4.00 |
| CCN(C(=O)C1CCN(S(=O)(=O)c2ccc3[nH]ncc3c2)CC1)[C@H](C)c1ccccc1 | Muscarinic acetylcholine receptor M4 (CHRM4, Homo sapiens, UniProt P08173) | calcium signal | agonist | – | < 4.52 |
| CCCC[C@H](NC(=O)[C@@H](NC(=O)[C@@H](N)Cc1ccc(O)cc1)C(C)C)C(=O)NCC(=O)N[C@@H](Cc1c[nH]cn1)C(=O)N[C@@H](Cc1ccccc1)C(=O)N[C@@H](CCCN=C(N)N)C(=O)N[C@@H](Cc1c[nH]c2ccccc12)C(=O)N[C@@H](CC(=O)O)C(=O)N[C@@H](CCCN=C(N)N)C(=O)N[C@@H](Cc1ccccc1)C(=O)NCC(=O)O | Melanocortin receptor 5 | reporter gene | agonist | – | 6.85 |
| CC(C)(Oc1ccc(C(=O)c2ccc(Cl)cc2)cc1)C(=O)O | Ppara | reporter gene | agonist | luciferase | 4.45 |
| COC(=O)c1ccc(-n2c(C)cc(C(=O)CSc3ccc(NC(C)=O)cc3)c2C)cc1 | GRM4 | calcium signal | positive allosteric modulator | – | 5.48 |
| CSCC[C@H](N)C(=O)NCC(=O)N[C@@H](Cc1c[nH]cn1)C(=O)N[C@@H](Cc1ccccc1)C(=O)N[C@@H](CCCNC(=N)N)C(=O)N[C@@H](Cc1c[nH]c2ccccc12)C(=O)O | Melanocortin receptor 5 | reporter gene | agonist | – | 5.35 |
